The source made the active and inactive calls. No cut-off for these calls is given here.
Assays:
Mast cell [1] = assay: Inhibition of degranulation in IgE-labeled bone marrow-derived mast cells (unknown origin) assessed as reduction in beta-hexosaminidase release by measuring absorbance at 10 uM preincubated for 1 hr followed by HSA stimulation and measured after 15 mins (reference value: 0.26 +/- 0.025); type: functional
[2] = Drug metabolism in human liver microsomes assessed as hydroxyl metabolite formation at 100 uM preincubated for 5 mins followed by NADPH/UDPGA addition and measured up to 2 hrs by LC-MS/MS analysis; type: ADME, Microsome
How it was run: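 Pooled human liver microsomes (1.0 mg/mL) were mixed with alamethicin (25 μg/mg protein) and kept on ice for 15 min. Substrate (100 μM) was added and the mix preincubated 5 min at 37 °C. NADPH (1.3 mM) and UDPGA (5 mM) were then added and incubation ran 2 h with agitation. The reaction was stopped with ice-cold acetonitrile, centrifuged, and the supernatant analysed by LC-MS/MS (ESI positive, transition 358.2 → 84.1).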

[3] = Clearance in rat at 5 mg/kg, iv; type: ADME, organism-based; conditions: in vivo
How it was run: (§1)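 Male rats given a single dose, 5 mg/kg intravenously or 10 mg/kg orally. Plasma PK parameters were reported as mean ± SD: AUCt, AUC∞, Cmax, Tmax, T1/2, CL, Vss and oral bioavailability F.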

RKO [4] = assay: Induction of apoptosis in human RKO cells assessed as live cells at 10 uM after 24 hrs by Annexin V/propidium iodide staining based flow cytometry (reference value: 82.4%); type: functional
HFL1 = assay: Cytotoxicity against HFL1 cells; type: cell-based; conditions: Homo sapiens
[5] = target: RAC-alpha serine/threonine-protein kinase (Mus musculus) (UniProt P31750); assay: Increase in AKT phosphorylation at Ser-473 residue in mouse AML-12 cells at 10 uM after 24 hrs by Western blot analysis; type: cell-based
How it was run: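 AML12 hepatocytes challenged with palmitate, then exposed to 10 μM compound or vehicle (5 mM DCA as reference) for 24 h; p-Akt read by Western blot of cell lysates.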

RKO [6] = assay: Cell cycle arrest in human RKO cells assessed as accumulation at G1/G0 phase at 25 uM after 24 hrs in presence of oxaliplatin propidium iodide staining based flow cytometry (reference value: 44.3%); type: functional
How it was run: (§2)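 HCT116 and RKO cells were treated with compound alone or with oxaliplatin for 24 h before harvest. Cells were stained with propidium iodide, and DNA content was analysed by flow cytometry. Cell-cycle phase populations, including sub-G1, are given as percentages.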

HCT-116 [7] = assay: Cell cycle arrest in human HCT116 cells assessed as accumulation at G2/M phase at 25 uM after 24 hrs propidium iodide staining based flow cytometry (reference value: 22.2%); type: functional; how it was run: as §2
RKO [8] = assay: Antiproliferative activity against human RKO cells up to 50 uM up to 72 hrs by CCK8 assay; type: functional, cell-based
How it was run: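 HCT116 and RKO cells were treated with compound alone or with oxaliplatin and grown for 0–72 h. Viability was read by CCK-8 colorimetry at 450 nm.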

RKO [9] = assay: Induction of apoptosis in human RKO cells assessed as late apoptotic cells at 25 uM after 24 hrs in presence of oxaliplatin by Annexin V/propidium iodide staining based flow cytometry (reference value: 7.02%); type: functional
[10] = target: [Pyruvate dehydrogenase (acetyl-transferring)] kinase isozyme 4, mitochondrial (Homo sapiens, UniProt Q16654); assay: Inhibition of PDK4 (unknown origin)
HCT-116 [11] = assay: Induction of apoptosis in human HCT116 cells assessed as necrotic cells at 25 uM after 24 hrs in presence of oxaliplatin by Annexin V/propidium iodide staining based flow cytometry (reference value: 21.2%); type: functional
CHO-K1 = assay: Cytotoxicity against CHOK1 cells; type: cell-based; conditions: Cricetulus griseus
HCT-116 [12] = assay: Cell cycle arrest in human HCT116 cells assessed as accumulation at S phase at 10 uM after 24 hrs propidium iodide staining based flow cytometry (reference value: 18%); type: functional; how it was run: as §2
HCT-116 [13] = assay: Induction of apoptosis in human HCT116 cells assessed as increase in cleaved caspase-3 expression at 10 to 50 uM after 24 hrs by Western blot analysis; type: functional, cell-based
How it was run: (§3)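 HCT116 and RKO cells given a range of compound doses for 24 h; lysates probed by Western blot for apoptosis-related proteins (p53, BAX, BCLxL).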

RKO [14] = assay: Induction of apoptosis in human RKO cells assessed as early apoptotic cells at 10 uM after 24 hrs by Annexin V/propidium iodide staining based flow cytometry (reference value: 9.62%); type: functional
RKO [15] = assay: Induction of apoptosis in human RKO cells assessed as necrotic cells at 25 uM after 24 hrs in presence of oxaliplatin by Annexin V/propidium iodide staining based flow cytometry (reference value: 0.22%); type: functional
[16] = AUCt in rat at 10 mg/kg, po; type: ADME, organism-based; conditions: in vivo; how it was run: as §1
Cytochrome P450 2D6 = Cytochrome P450 2D6 (Homo sapiens, UniProt P10635); assay: Inhibition of CYP2D6 in human liver microsomes assessed as reduction in dextromethorphan O-demethylation by tandem mass spectrometry analysis; type: ADME
How it was run: (§4)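 Pooled human liver microsomes incubated with compound at 0–50 μM final; CYP probe activities (phenacetin O-deethylation for 1A2, tolbutamide 4-hydroxylation for 2C9, omeprazole hydroxylation for 2C19, dextromethorphan O-demethylation for 2D6) run as a cocktail incubation and quantified by tandem MS; duplicates; IC50 derived.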

HCT-116 [17] = assay: Cell cycle arrest in human HCT116 cells assessed as accumulation at G1/G0 phase at 25 uM after 24 hrs propidium iodide staining based flow cytometry (reference value: 42%); type: functional; how it was run: as §2
HCT-116 [18] = assay: Induction of apoptosis in human HCT116 cells assessed as increase in Bax expression at 10 to 50 uM after 24 hrs by Western blot analysis; type: functional, cell-based; how it was run: as §3
Cytochrome P450 2C9 = Cytochrome P450 2C9 (Homo sapiens, UniProt P11712); assay: Inhibition of CYP2C9 in human liver microsomes assessed as reduction in tolbutamide 4-hydroxylation by tandem mass spectrometry analysis; type: ADME; how it was run: as §4
HCT-116 [19] = assay: Cell cycle arrest in human HCT116 cells assessed as accumulation at sub-G1 phase at 25 uM after 24 hrs propidium iodide staining based flow cytometry (reference value: 17.8%); type: functional; how it was run: as §2
RKO [20] = assay: Induction of apoptosis in human RKO cells assessed as necrotic cells at 10 uM after 24 hrs by Annexin V/propidium iodide staining based flow cytometry (reference value: 0.56%); type: functional
[21] = Oral bioavailability in rat at 10 mg/kg; type: ADME, organism-based; conditions: in vivo
HCT-116 [22] = assay: Cell cycle arrest in human HCT116 cells assessed as accumulation at sub-G1 phase at 10 uM after 24 hrs propidium iodide staining based flow cytometry (reference value: 17.8%); type: functional; how it was run: as §2
Mast cell [23] = assay: Inhibition of degranulation in IgE-labeled bone marrow-derived mast cells (unknown origin) assessed as reduction in beta-hexosaminidase release by measuring absorbance at 20 uM preincubated for 1 hr followed by HSA stimulation and measured after 15 mins (reference value: 0.26 +/- 0.025); type: functional
[24] = Half life in rat at 10 mg/kg, po; type: ADME, organism-based; conditions: in vivo; how it was run: as §1
RKO [25] = assay: Inhibition of colony formation in human RKO cells at 10 to 50 […] after 7 days by crystal violet staining based assay; type: functional, cell-based
How it was run: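 HCT116 and RKO cells seeded in 6-well plates and treated with compound for 7 days. Cells then fixed and stained with crystal violet to score colony formation.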

Sequence of Cytochrome P450 2C9 (P11712 whole entry): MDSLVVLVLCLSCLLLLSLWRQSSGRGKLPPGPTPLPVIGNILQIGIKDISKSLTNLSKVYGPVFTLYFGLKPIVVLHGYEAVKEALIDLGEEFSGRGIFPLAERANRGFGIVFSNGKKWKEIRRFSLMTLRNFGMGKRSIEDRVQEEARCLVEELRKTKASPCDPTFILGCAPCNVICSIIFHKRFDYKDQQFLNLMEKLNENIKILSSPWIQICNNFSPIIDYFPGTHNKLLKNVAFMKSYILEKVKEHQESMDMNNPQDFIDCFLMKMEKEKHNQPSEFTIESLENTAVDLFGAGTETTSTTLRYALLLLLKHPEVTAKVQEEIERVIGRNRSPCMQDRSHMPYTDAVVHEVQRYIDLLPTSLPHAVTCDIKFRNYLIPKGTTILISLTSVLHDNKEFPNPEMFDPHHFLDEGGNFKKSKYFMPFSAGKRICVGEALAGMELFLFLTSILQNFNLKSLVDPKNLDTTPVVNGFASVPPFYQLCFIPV
Sequence of RAC-alpha serine/threonine-protein kinase (Mus musculus) (P31750 whole entry): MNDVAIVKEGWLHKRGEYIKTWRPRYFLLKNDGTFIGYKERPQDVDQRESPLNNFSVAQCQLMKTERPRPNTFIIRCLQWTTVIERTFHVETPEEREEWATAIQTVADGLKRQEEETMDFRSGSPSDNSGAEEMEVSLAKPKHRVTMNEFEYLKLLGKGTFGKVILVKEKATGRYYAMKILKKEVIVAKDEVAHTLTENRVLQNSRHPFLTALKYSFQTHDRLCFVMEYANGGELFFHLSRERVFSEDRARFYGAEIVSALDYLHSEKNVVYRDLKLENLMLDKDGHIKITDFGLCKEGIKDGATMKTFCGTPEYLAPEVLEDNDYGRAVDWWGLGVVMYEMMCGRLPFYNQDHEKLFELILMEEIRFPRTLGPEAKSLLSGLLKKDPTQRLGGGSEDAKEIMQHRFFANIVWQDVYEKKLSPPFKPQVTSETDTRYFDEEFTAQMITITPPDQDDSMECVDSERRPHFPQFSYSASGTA
Sequence of Cytochrome P450 2D6 (P10635 whole entry): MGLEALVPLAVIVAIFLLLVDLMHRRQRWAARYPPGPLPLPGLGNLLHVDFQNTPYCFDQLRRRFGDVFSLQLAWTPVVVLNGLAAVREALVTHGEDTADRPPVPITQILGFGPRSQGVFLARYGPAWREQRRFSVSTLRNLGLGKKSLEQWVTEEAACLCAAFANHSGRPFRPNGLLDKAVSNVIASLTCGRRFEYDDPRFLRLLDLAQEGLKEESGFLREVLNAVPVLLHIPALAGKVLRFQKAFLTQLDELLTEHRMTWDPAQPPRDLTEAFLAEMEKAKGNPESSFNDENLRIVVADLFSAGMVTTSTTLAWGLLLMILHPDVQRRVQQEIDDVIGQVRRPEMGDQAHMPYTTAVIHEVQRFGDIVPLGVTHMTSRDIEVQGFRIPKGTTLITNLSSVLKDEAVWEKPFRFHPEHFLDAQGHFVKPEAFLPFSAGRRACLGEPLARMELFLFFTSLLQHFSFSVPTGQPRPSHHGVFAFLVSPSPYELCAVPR
Sequence of [Pyruvate dehydrogenase (acetyl-transferring)] kinase isozyme 4, mitochondrial (Q16654 whole entry): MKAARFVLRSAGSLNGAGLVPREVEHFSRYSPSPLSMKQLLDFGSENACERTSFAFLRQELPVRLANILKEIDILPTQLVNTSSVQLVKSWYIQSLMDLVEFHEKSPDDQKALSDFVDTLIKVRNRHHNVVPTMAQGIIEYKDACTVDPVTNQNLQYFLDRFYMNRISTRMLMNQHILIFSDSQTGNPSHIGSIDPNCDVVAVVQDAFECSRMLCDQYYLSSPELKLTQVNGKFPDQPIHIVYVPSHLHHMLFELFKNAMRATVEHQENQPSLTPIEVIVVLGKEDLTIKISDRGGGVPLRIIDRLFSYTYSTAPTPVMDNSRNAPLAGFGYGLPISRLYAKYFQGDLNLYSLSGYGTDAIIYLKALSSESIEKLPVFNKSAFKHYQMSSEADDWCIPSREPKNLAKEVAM

## Cl.O=C1c2ccccc2C(=O)c2c1cccc2-c1cnn(C2CCNCC2)c1
Mast cell [1]
  OD: 0.2
[2]
  Drug metabolism: Metabolite_Detected
[3]
  clearance: 11.4 mL/min/kg
RKO [4]
  Activity: 82.8%
HFL1
  IC50: 36.5 µM
[5]
  Activity: Active
RKO [6]
  Activity: 8.2%
HCT-116 [7]
  Activity: 37.1%
RKO [8]
  Activity: Active
RKO [9]
  Activity: 33.8%
[10]
  IC50: 0.084 µM
HCT-116 [11]
  Activity: 25.9%
CHO-K1
  IC50: 36 µM
HCT-116 [12]
  Activity: 29.1%
HCT-116 [13]
  Activity: Active
RKO [14]
  Activity: 5.2%
RKO [15]
  Activity: 5.07%
[16]
  AUC(0-t): 8920 ng·h/mL
Cytochrome P450 2D6
  IC50: > 50 µM
HCT-116 [17]
  Activity: 19%
HCT-116 [18]
  Activity: Active
Cytochrome P450 2C9
  IC50: > 50 µM
HCT-116 [19]
  Activity: 32.5%
RKO [20]
  Activity: 0.89%
[21]
  bioavailability: 63.6%
HCT-116 [22]
  Activity: 14.4%
Mast cell [23]
  OD: 0.126
[24]
  half-life: 21.6 h
RKO [25]
  inhibition: Active

From ChEMBL document CHEMBL4330127, “Discovery of Novel Pyruvate Dehydrogenase Kinase 4 Inhibitors for Potential Oral Treatment of Metabolic Diseases” (J Med Chem, 2019)
